An excerpt weighted towards active compounds, which were near 0.96% of everything screened.
AGP1-GFP MLPCN: modulators of AGP1-GFP expression in yeast TOR pathway, primary screen, cell-based, multiplex flow cytometry, S. cerevisiae, MLPCN library. 3 h; GFP as percent of DMSO wells. GFP response vs DMSO, % at 10 µM. 320,000 tested, 0.02% active;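 active = GFP response relative to DMSO above a set limit, near screen average plus 3 SD, cut at about 150% in these data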;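 also: median GFP channel fluorescence of the gated AGP1 strain per well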
T cell modulator: modulators of CD8 T cell-vesicle binding, primary screen, mouse 2C CD8+ T cells, flow cytometry. response (vesicle binding), % at 7 µM. 2C CD8+ T cell-vesicle binding; active compounds read low. 330,000 tested, 0.068% active. AID 2052, 2009;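 active = response, share of CD8 T cells binding vesicles, and their 90th percentile fluorescence all below set limits, cut at about 80% in these data, passing the limit was not always enough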;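 also: values below 100% mean blocked vesicle binding to the CD8+ T cells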
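Incubation: binding step 1.5 h, 37 °C, antibody labelling 20 min, ice; system: murine 2C transgenic CD8+ T lymphocytes; technique: cytometric PE anti-B7-1 and Alexa647 anti-CD8 signals after 1% paraformaldehyde fixation; also added: QL9-charged Drosophila Ld/ICAM-1/B7-1 vesicles; control set: naked versus QL9-loaded vesicles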
MEP2-GFP yeast: modulators of MEP2-GFP levels in yeast, primary screen, S. cerevisiae, multiplex flow cytometry, MLPCN library. S. cerevisiae MEP2-GFP strain, 3 h; 100% = DMSO control level. GFP response vs DMSO, % at 10 µM. 330,000 tested, 0.51% active. AID 2016, 2009;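 active = GFP response versus DMSO above a set limit, roughly screen mean plus 3 SD, cut at about 180% in these data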;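 also: median GFP fluorescence of the barcode-gated MEP2-GFP cells per well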
RPL19A TOR yeast: RPL19A-GFP expression modulators in yeast, primary screen, cell-based, S. cerevisiae, multiplex flow cytometry, MLPCN. S. cerevisiae RPL19A-GFP strain, 3 h; active compounds read low. percent response vs DMSO, % at 10 µM. 330,000 tested, 0.3% active. AID 2025, 2009;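 active = percent response vs DMSO below 50%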;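 also: median channel GFP fluorescence of the barcoded RPL19A-GFP strain; ratio of sample median GFP to plate DMSO average so 100% = DMSO; lower means less RPL19A-GFP as with rapamycin TOR inhibition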
CIT2 TOR yeast: modulators of CIT2-GFP expression in yeast, primary screen, S. cerevisiae, GFP fusion, multiplex flow cytometry, MLPCN library; S. cerevisiae CIT2-GFP strain, 3 h; 100 means same as DMSO wells; GFP response vs DMSO, % at 10 µM; 320,000 tested, 0.065% active; AID 2029, 2009;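 active = GFP response relative to DMSO above a set limit, near the screen mean plus 3 SD, cut at about 150% in these data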;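 also: ratio of well median GFP fluorescence to mean of DMSO wells on the plate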
LAP4-GFP MLPCN: modulators of LAP4-GFP expression in yeast, primary screen, S. cerevisiae, multiplex flow cytometry, MLPCN library; 3 h; median GFP as percent of DMSO wells; GFP response vs DMSO, % at 10 µM; 320,000 tested, 0.34% active; AID 2023, 2009;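 active = GFP response vs DMSO above a set limit, about the screen mean plus 3 SD, cut at about 150% in these data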
LAP4 cherry2: LAP4-GFP expression modulators in yeast, confirmation, cell-based, second cherry pick, flow cytometry | shares compounds with LAP4-GFP MLPCN | 590 tested, 20% active | GFP response vs DMSO, % at 10 µM | S. cerevisiae LAP4-GFP strain, 3 h;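 active = GFP signal as percent of the solvent control above about 150%, meaning raised reporter expression, limit read from the data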;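 also: ratio of well median GFP fluorescence to plate DMSO mean so 100% = DMSO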
MEP2-GFP pick2: modulators of MEP2-GFP levels in yeast, confirmation, S. cerevisiae, flow cytometry GFP, second cherry picks. shares compounds with LAP4-GFP MLPCN. S. cerevisiae MEP2-GFP strain, 3 h. GFP response vs DMSO, % at 10 µM. 590 tested, 10% active;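 active = GFP signal above 150% of the solvent control wells, that is a rise of more than half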;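 also: median channel GFP fluorescence of all gated yeast cells per well; ratio of median GFP to plate DMSO average so 100% = DMSO level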
RPL19A GFP CP2: RPL19A-GFP modulators in TOR pathway yeast, confirmation, cell-based, S. cerevisiae, flow cytometry, second cherry pick | GFP response vs DMSO, % at 10 µM | shares compounds with LAP4-GFP MLPCN | S. cerevisiae RPL19A-GFP strain, 3 h; active compounds read low; 100% means same as DMSO wells | 590 tested, 3% active;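 active = under 65% GFP response relative to DMSO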;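 also: median GFP channel fluorescence per well over the all cells gate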
CIT2 GFP CP2: modulators of CIT2-GFP expression in yeast, confirmation, flow cytometry, second cherry pick, single plex; shares compounds with LAP4-GFP MLPCN; S. cerevisiae CIT2-GFP strain, 3 h; DMSO control wells read 100%; GFP response vs DMSO, % at 10 µM; 590 tested, 8% active;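 active = GFP response vs DMSO above about 150%, limit read from the data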;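 also: median green fluorescence per well over all gated yeast cells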
AGP1-GFP pick2: AGP1-GFP expression modulators, hit retest, confirmation, cell-based, flow cytometry, S. cerevisiae, cherry pick set 2; shares compounds with LAP4-GFP MLPCN; S. cerevisiae AGP1-GFP strain, 3 h; percent response vs DMSO, % at 10 µM; 590 tested, under 10 active; AID 2643, 2010;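 active = over 150 percent of DMSO response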;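 also: median GFP channel fluorescence over all cells without mother daughter split; sample median GFP divided by mean DMSO control so 100% equals DMSO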
s288c autofluor: compound autofluorescence in yeast s288c, dose response, artefact control for yeast TOR pathway GFP screen, s288c strain. 610 tested, under 10 active. shares compounds with LAP4-GFP MLPCN. fluorescence change (kMESF span) at 33 µM. S. cerevisiae s288c, 520 nm autofluorescence, flow cytometry, 3 h; active compounds read high; zero means same as solvent-only cells;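 active = fluorescence span over the dose series, or activity score, above about 33, limit read from the data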
* = called active by the depositor; x = not tested or not shown.

SMILES	AGP1-GFP MLPCN	T cell modulator	MEP2-GFP yeast	RPL19A TOR yeast	CIT2 TOR yeast	LAP4-GFP MLPCN	LAP4 cherry2	MEP2-GFP pick2	RPL19A GFP CP2	CIT2 GFP CP2	AGP1-GFP pick2	s288c autofluor
Cc1nn2c(-c3ccco3)nnc2c2ccccc12	61	394	90	64	76	86	93	93	66	95	67	x
CCOCCCNC(=O)C1CCCN(S(=O)(=O)c2cccc3nsnc23)C1 (configuration not stated)	100	394	86	72	68	234*	97	105	100	101	101	x
COc1cc(NC(=O)CN(C)S(=O)(=O)c2ccc(-c3ccc(=O)[nH]n3)s2)cc(OC)c1	87	74	93	91	93	86	x	x	x	x	x	x
Cc1nc(-c2ccc3c(c2)OCCO3)cs1	97	173	99	100	105	95	x	x	x	x	x	x
CC(c1ccccc1)N1C(=O)/C(=C/c2ccncc2)SC1=S (configuration not stated)	90	473	82	84	73	194*	261*	124	79	99	97	0.81
CCCS(=O)(=O)c1nnnn1-c1cccc(OC)c1	79	431	90	80	67	204*	x	x	x	x	x	2
Cc1cccc(NC(c2ccc(C)s2)c2ccc3ccc(C)nc3c2O)n1 (configuration not stated)	80	129	90	94	91	176*	x	x	x	x	x	0.5
C#CCOc1c(Br)cc(/C=C2/C(=O)ON=C2C)cc1OC	89	197	98	91	95	197*	187*	136	93	122	101	0.51
